The RNAGym collection of RNA variant scans (doi:10.1126/science.aae0568)
Variants at the floor of the assay were thinned out.

B1: tRNA (parent)
chain: GUUCCGUUGGCGUAAUGGUAACGCGUCUCCCUCCUAAGGAGAAGACUGCGGGUUCGAGUCCCGUACGGAACG

Variants of: B1
Test: yeast fitness relative to wild type (ratio to wild type); higher = fitter; tRNA-Arg(CCU), competitive growth, 37 C, YPD
In short: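 Genotype frequency changes were the basis for Darwinian fitness relative to wild type. The frequencies came from 100-nucleotide paired-end sequencing of gene amplicons from the start population and each end population of pooled yeast strains with tRNA-Arg(CCU) gene variants at the native locus. Competition ran in YPD at 37°C for 24 hours in six replicates, genotypes needed ≥ 100 starting reads, and estimates < 0.5 were set to 0.5.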

| Variant | yeast fitness |
| --- | --- |
| U13C C22A | 0.791 |
| U13C C22A U32A A36G A43U | ≤ 0.5 |
| U13C C22G | 0.709 |
| U13C C22G C24U A37C G51C C55U A69C A70U | ≤ 0.5 |
| U13C C22G C27A G51C | ≤ 0.5 |
| U13C C22G G68C | 0.542 |
| U13C C22G G68U | ≤ 0.5 |
| U13C C22U G38C G51A A57C | ≤ 0.5 |
| U13C C24G | 0.672 |
| U13C C24G C30A U47C | ≤ 0.5 |
| U13C C24G C49G | ≤ 0.5 |
| U13C C24G G67C | ≤ 0.5 |
| U13C C24G U26A C55G C66A | 0.561 |
| U13C C27G | 0.544 |
| U13C C27G A36G U54G | ≤ 0.5 |
| U13C C27G A40U C66U | 0.538 |
| U13C C27G U35G C49G A57C | ≤ 0.5 |
| U13C C27U A69U A70C | ≤ 0.5 |
| U13C C27U C31A U35C C55G C66U A70C | ≤ 0.5 |
| U13C C27U G52A U53A C66U | ≤ 0.5 |
| U13C C29A | 0.618 |
| U13C C29A C33A U35C G51A | ≤ 0.5 |
| U13C C29A G51C G63A | ≤ 0.5 |
| U13C C29G A36G G41A G48C A57U | ≤ 0.5 |

| Variant | yeast fitness |
| --- | --- |
| U13C C29G C62U A69C | 0.537 |
| U13C C30G C31A | ≤ 0.5 |
| U13C C31A C55A | 0.565 |
| U13C C31G | 0.933 |
| U13C C31G A40C A42G G51A | 0.578 |
| U13C C31U A57G U64A C66A A69C | ≤ 0.5 |
| U13C C31U A69U | 0.835 |
| U13C C31U A70C | 0.756 |
| U13C C31U C55G G67C | ≤ 0.5 |
| U13C C31U G50C | ≤ 0.5 |
| U13C C31U U47G | 0.562 |
| U13C C33A G41A A45C U59C A65U | ≤ 0.5 |
| U13C C33U | 0.744 |
| U13C C33U A45G G50A C66A G68A A70U | ≤ 0.5 |
| U13C C34G A40U A45C A57C C61U | ≤ 0.5 |
| U13C C34U G48C C61U G67A | ≤ 0.5 |
| U13C C46U | 0.886 |
| U13C C49A | 0.795 |
| U13C C55G | 0.645 |
| U13C C61U | 0.928 |
| U13C C62G | 0.804 |
| U13C G17A A43U | 0.523 |
| U13C G18A A43U | 0.627 |
| U13C G18A C46G U47A C49U C55G A57C | ≤ 0.5 |

| Variant | yeast fitness |
| --- | --- |
| U13C G18C | 0.618 |
| U13C G18C G50C A57U C62U | 0.578 |
| U13C G18C G52C G56A | ≤ 0.5 |
| U13C G23A G63A A70U | 0.527 |
| U13C G23C A36C G39A | 0.611 |
| U13C G23C A36C G39A A43G | ≤ 0.5 |
| U13C G23C C29G A43U G50A A65C | ≤ 0.5 |
| U13C G23C C62A | ≤ 0.5 |
| U13C G23C U47C | ≤ 0.5 |
| U13C G25A C31U G38C | 0.659 |
| U13C G25A C33G G41C C61G A65U | ≤ 0.5 |
| U13C G25C C31G | 0.877 |
| U13C G25C C61U | 1.14 |
| U13C G38A C49U | ≤ 0.5 |
| U13C G38C | 0.644 |
| U13C G41C | 0.761 |
| U13C G41C A70C | 0.566 |
| U13C G44A C49U | 0.799 |
| U13C G44C G58A G68A | 0.572 |
| U13C G48A | 0.853 |
| U13C G48C A65G | 0.655 |
| U13C G50U | 0.81 |
| U13C G51A A65C | ≤ 0.5 |
| U13C G51C C66A | ≤ 0.5 |

| Variant | yeast fitness |
| --- | --- |
| U13C G52A A69U | 0.689 |
| U13C G52A C55G A69U | ≤ 0.5 |
| U13C G52C U53A C55G A69U | ≤ 0.5 |
| U13C G58A | 0.891 |
| U13C G58C | 0.922 |
| U13C G58C A69U | 0.7 |
| U13C G63C | 0.742 |
| U13C G67A | 0.848 |
| U13C G67C | 0.771 |
| U13C G67U | 0.719 |
| U13C U16A A57U | ≤ 0.5 |
| U13C U16C A57G G68A A69G | ≤ 0.5 |
| U13C U16G | 0.865 |
| U13C U16G A43U | 1.02 |
| U13C U19A A42C G50C | 0.619 |
| U13C U19C U26C C31A C61G | ≤ 0.5 |
| U13C U26A | 0.982 |
| U13C U26C C27G C34U A37U A43G A45G C46U | ≤ 0.5 |
| U13C U26C C31U | 0.784 |
| U13C U28A C62U C66A | ≤ 0.5 |
| U13C U28G U54A C62A | 0.624 |
| U13C U47C C62U | 0.715 |
| U13C U47G | 0.625 |
| U13C U53A | 0.674 |

| Variant | yeast fitness |
| --- | --- |
| U13C U53C | 0.727 |
| U13C U54A C60U | ≤ 0.5 |
| U13C U59C C66U G67U | 0.576 |
| U13G A14U G17A | ≤ 0.5 |
| U13G A15C C30G C34A U35A U53C A57U C60G | 0.564 |
| U13G A20G U53G C66U | ≤ 0.5 |
| U13G A20U A42G U59A A65G | ≤ 0.5 |
| U13G A20U A65C | 0.594 |
| U13G A20U A69U | 0.708 |
| U13G A20U U53C C62U | ≤ 0.5 |
| U13G A21C | 0.611 |
| U13G A21G | 0.895 |
| U13G A21U C22G U26C U35A A65G A70C | ≤ 0.5 |
| U13G A21U C22G U35A A65G | ≤ 0.5 |
| U13G A36C C46U | ≤ 0.5 |
| U13G A36G G68C | ≤ 0.5 |
| U13G A36U A40C | ≤ 0.5 |
| U13G A37C | 0.65 |
| U13G A37C U47A A70G | ≤ 0.5 |
| U13G A40G C61U G63C | ≤ 0.5 |
| U13G A40G U47C A69U | 0.653 |
| U13G A40U | 0.945 |
| U13G A40U C62A | 0.52 |
| U13G A42C U54A G67C A69U | ≤ 0.5 |

| Variant | yeast fitness |
| --- | --- |
| U13G A42C U64C | 0.715 |
| U13G A42G | 0.733 |
| U13G A43C U54A A57G | ≤ 0.5 |
| U13G A43G | 0.902 |
| U13G A43G U53A | 0.57 |
| U13G A45C G48A | 0.898 |
| U13G A45U C55G | ≤ 0.5 |
| U13G A57C | 0.599 |
| U13G A65C A70G | 0.619 |
| U13G A65G C66A | ≤ 0.5 |
| U13G A65U | 0.896 |
| U13G C22G | 0.809 |
| U13G C22G C27A C61U | ≤ 0.5 |
| U13G C22G G63C G67A | ≤ 0.5 |
| U13G C22U | 0.972 |
| U13G C22U C31A | 0.552 |
| U13G C22U C31A C55U G63A A69C | ≤ 0.5 |
| U13G C22U G25A C31A | 0.601 |
| U13G C24A C46G G52A | ≤ 0.5 |
| U13G C24G A36C A40U G48A | 0.525 |
| U13G C24G G51A | ≤ 0.5 |
| U13G C24U A36G U47C G50A | 0.518 |
| U13G C24U G44A G58C | 0.508 |
| U13G C24U G56A | 0.612 |

| Variant | yeast fitness |
| --- | --- |
| U13G C27A | 0.628 |
| U13G C27A C30A A57C | ≤ 0.5 |
| U13G C27U C31U C34G A40G G63C | ≤ 0.5 |
| U13G C27U G44A A57U | ≤ 0.5 |
| U13G C29U G48A G56A | 0.55 |
| U13G C30A | 0.715 |
| U13G C30U U32C | 0.686 |
| U13G C31A | 0.833 |
| U13G C31A U54C A57U | ≤ 0.5 |
| U13G C31G A43U C46G A70U | ≤ 0.5 |
| U13G C31U U35A | 0.51 |
| U13G C34U A37U | ≤ 0.5 |
| U13G C46U A65G | 0.773 |
| U13G C60U | 0.747 |
| U13G C61U A70G | 0.618 |
| U13G G17U U28A G41C U64G | ≤ 0.5 |
| U13G G18C C30U C33G U47G | 0.578 |
| U13G G25A U59C | 0.681 |
| U13G G38A | 0.781 |
| U13G G39C | 0.735 |
| U13G G39C C49G A65G | ≤ 0.5 |
| U13G G44A A57U | 0.617 |
| U13G G48A | 0.986 |
